Assays:
[1] = test system: peripheral blood immune cells; assay: Pharmacodynamics: fold change in peripheral blood; type: in vivo, human; details: 27–29 Days from C1; N=10
Method in brief: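 Complete blood counts, including absolute monocyte count, were taken as safety labs before treatment, mid-C1, before C2–C9, then every other cycle and at end of therapy. Patients took the oral agent once daily on a continuous 28-day cycle, dosed by BSA at 400, 600 or 800 mg/m2.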

[2] = test system: serum cytokines (IL-10, IL-12p70, IL-6, MCP-1, M-CSF); assay: Pharmacodynamics: serum cytokine analysis, fold change from Day 1; type: in vivo, human
[3] = test system: PBMC; assay: Flow cytometric analysis of PBMC and lymphocyte subset analysis; type: in vivo, human
[4] = test system: recurrent or refractory acute leukemias or solid tumors including NF1 PN; assay: Tumor response; type: in vivo, human
Method in brief: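 Tumors assessed at baseline (within 14 days before start), then after every even 28-day cycle with the same imaging modality. Criteria were RECIST v1.1 for solid tumors, WHO for brain tumors, and volumetric MRI for NF1 plexiform neurofibromas (baseline, every 4th cycle in year 1, then every 6 cycles). Leukemia was followed by blood and marrow each cycle. Treatment lasted up to two years.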

[5] = adults; cited from earlier work
[6] = recurrent glioblastoma patients, plasma taken at time of surgery; cited from earlier work
[7] = non-human primate model, nontumor setting; cited from earlier work
[8] = adult patients; cited from earlier work
[9] = test system: circulating monocytes and regulatory T cells and TAMs; details: cited from earlier work
[10] = patient 2, Osteosarcoma, dose level 1
[11] = patient 3, Ewing Sarcoma, dose level 1
[12] = patient 4, NF1 plexiform neurofibroma, dose level 1
[13] = patient 5, NF1 plexiform neurofibroma, dose level 2
[14] = patient 6, NF1 plexiform neurofibroma, dose level 2
[15] = patient 7, Central Nervous System PNET, dose level 2
[16] = patient 8, Primary brain tumor, dose level 2
[17] = patient 9, NF1 malignant peripheral nerve sheath tumor, dose level 3
[18] = patient 10, Osteosarcoma, dose level 3
[19] = patient 11, Osteosarcoma, dose level 3
[20] = patient 12, Embryonal rhabdomyosarcoma, dose level 3
[21] = patient 13, Acute myeloid leukemia, dose level 3
[22] = patient 14, Spindle cell carcinoma, dose level 3
[23] = patient 15, Aneurysmal fibrous histiocytoma, dose level 3
[24] = patient 16, Glioblastoma, dose level 3

For `FC(F)(F)c1ccc(CNc2ccc(Cc3c[nH]c4ncc(Cl)cc34)cn2)cn1` [Pexidartinib], the “Platelet Count, Med. Fold Change (95% CI) from Day 1” value [1] was 0.94 (0.79, 1.18), the “White blood cell (WBC), Med. Fold Change (95% CI) from Day 1” value [1] was 0.81 (0.58, 1.28) and the “IL-6 serum, Med. Fold Change (95% CI) from Day 1” value ([2]; 14–15 Days from C1, N=12) was 0.91 (0.78, 1.34). The “IL-10 serum, Med. Fold Change (95% CI) from Day 1” value ([2]; 14–15 Days from C1, N=12) was 1.25 (1.11, 1.44), the “IL-12p70 serum, Med. Fold Change (95% CI) from Day 1” value ([2]; 14–15 Days from C1, N=12) was 0.92 (0.80, 1.25) and the “M-CSF serum, Med. Fold Change (95% CI) from Day 1” value ([2]; 14–15 Days from C1, N=12) was 3.70 (2.31, 5.24). The “MCP-1 serum, Med. Fold Change (95% CI) from Day 1” value ([2]; 14–15 Days from C1, N=12) was 1.28 (1.01, 1.56), the “IL-6 serum, Med. Fold Change (95% CI) from Day 1” value ([2]; 27–29 Days from C1, N=8) was 0.98 (0.64, 2.39) and the “IL-10 serum, Med. Fold Change (95% CI) from Day 1” value ([2]; 27–29 Days from C1, N=8) was 1.22 (0.81, 1.30). For the same molecule, the “IL-12p70 serum, Med. Fold Change (95% CI) from Day 1” value ([2]; 27–29 Days from C1, N=8) was 0.86 (0.66, 1.05), the “M-CSF serum, Med. Fold Change (95% CI) from Day 1” value ([2]; 27–29 Days from C1, N=8) was 4.52 (2.40, 13.3) and the “MCP-1 serum, Med. Fold Change (95% CI) from Day 1” value ([2]; 27–29 Days from C1, N=8) was 1.27 (1.11, 1.54). The “Target inhibition (CSF1 levels elevated, AMC levels decreased)” value ([2]; 400, 600, 800 mg/m^2 DLs) was “seen at all DLs”, the “Change in CD14dimCD16+ nonclassical, pro-inflammatory monocytes” value ([3]; C1) was “No significant changes” and the “CD11b+ cells in PBMC, median fold change (95% CI)” value ([3]; C1 days 6–8, flow cytometry) was 0.47 (0.21, 1.31). The “Change in peripheral blood lymphocyte subset analysis” value ([3]; during C1) was “no notable changes”, the “Sustained partial response, RECIST decrease in longest diameter of target lesion” value ([4]; 1 patient with peritoneal mesothelioma, 400 mg/m^2/day DL) was 67% and the “Stable disease, number of patients” value ([4]; 16 patients enrolled) was “three”. The “Median number of treatment cycles received” value ([4]; 16 patients, 1 C = 28 days) was 1 C, the “Duration of stable disease prior to disease progression” value ([4]; one patient with metastatic, rapidly progressive osteosarcoma, 1 C = 28 days) was 4 C and the “Reason Off Treatment” value ([4]; patient 1, Peritoneal mesothelioma, dose level 1) was “Remains on Study”. For the same molecule, the “Reason Off Treatment” value [4, 10] was “Progressive Disease”, the “Time-point Off Treatment” value [4, 10] was “Cycle 1 Day 23” and the “Reason Off Treatment” value [4, 11] was “Progressive Disease”. The “Time-point Off Treatment” value [4, 11] was “Cycle 1 Day 28”, the “Reason Off Treatment” value [4, 12] was “Best Interest of Patient” and the “Time-point Off Treatment” value [4, 12] was “After Cycle 4”. For the same molecule, the “Reason Off Treatment” value [4, 13] was “Withdrawal of Consent”, the “Time-point Off Treatment” value [4, 13] was “After Cycle 1 (took 23 doses)” and the “Reason Off Treatment” value [4, 14] was “Best Interest of Patient”. For the same molecule, the “Time-point Off Treatment” value [4, 14] was “After Cycle 6”, the “Reason Off Treatment” value [4, 15] was “Progressive Disease” and the “Time-point Off Treatment” value [4, 15] was “After Cycle 1”. For the same molecule, the “Reason Off Treatment” value [4, 16] was “Progressive Disease”, the “Time-point Off Treatment” value [4, 16] was “After Cycle 1” and the “Reason Off Treatment” value [4, 17] was “Progressive Disease”. The “Time-point Off Treatment” value [4, 17] was “Cycle 2 Day 28”, the “Reason Off Treatment” value [4, 18] was “Progressive Disease” and the “Time-point Off Treatment” value [4, 18] was “Cycle 4 Day 6”. For the same molecule, the “Reason Off Treatment” value [4, 19] was “Progressive Disease”, the “Time-point Off Treatment” value [4, 19] was “Cycle 3 Day 1” and the “Reason Off Treatment” value [4, 20] was “Progressive Disease”. The “Time-point Off Treatment” value [4, 20] was “Cycle 1 Day 12”, the “Reason Off Treatment” value [4, 21] was “Progressive Disease” and the “Time-point Off Treatment” value [4, 21] was “Cycle 1 Day 15”. For the same molecule, the “Reason Off Treatment” value [4, 22] was “Progressive Disease”, the “Time-point Off Treatment” value [4, 22] was “Cycle 1 Day 23” and the “Reason Off Treatment” value [4, 23] was “Progressive Disease”. For the same molecule, the “Time-point Off Treatment” value [4, 23] was “Cycle 3 Day 16”, the “Reason Off Treatment” value [4, 24] was “Progressive Disease” and the “Time-point Off Treatment” value [4, 24] was “Cycle 2 Day 5”. For the same molecule, the Median terminal half-life [5] was 16.8 h, the “Median ratio of tumor/plasma concentrations” value [6] was 70% and the “Drug levels in the cerebral spinal fluid” value [7] was “low but detectable levels”. For the same molecule, the “Liver toxicity in adult trials” value [8] was “idiosyncratic, serious (grade 4–5) liver toxicity was observed in a small subset of patients” and the “Effect on immune cells in a preclinical model” value [9] was “decreases in circulating monocytes and regulatory T cells and TAMs”.

Reference: publication PMC7909006 (Clinical cancer research : an official journal of the …, 2020)
